Results as given in ChEMBL document CHEMBL1124766, “Novel benzamides as selective and potent gastric prokinetic agents. 1. Synthesis and structure-activity relationships of N-[(2-morpholinyl)alkyl]benzamides” (1990).

Key:
Rattus norvegicus [1] = experiment: Evaluated for the effects on the gastric emptying rates of phenol red semisolid meal through the stomach in rats, at a dose of 2.0 mg/Kg administered perorally.; format: functional
Procedure, shortened: (§1)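 Mice or rats fasted 18 h. Compound suspended in 0.5% tragacanth given orally 60 min before a gavaged meal of 0.05% phenol red in 1.5% aqueous methylcellulose (0.2 mL/mouse, 1.5 mL/rat). Animals killed 15 min later; phenol red left in stomach measured (Scarpignato method). Emptying expressed as % enhancement over tragacanth-control mean; Duncan's multiple range test.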

Mus musculus [2] = experiment: Evaluated for the effects on the gastric emptying rates of phenol red semisolid meal through the stomach in mouse, at a dose of 0.5 mg/kg administered perorally; format: functional; conditions: route oral; procedure, shortened: as §1
Rattus norvegicus [3] = experiment: Evaluated for the effects on the gastric emptying rates of phenol red semisolid meal through the stomach in rats, at a dose of 5.0 mg/kg administered perorally; format: functional; conditions: route oral; procedure, shortened: as §1
Rattus norvegicus [4] = experiment: Evaluated for the effects on the gastric emptying rates of resin pellets solid meal through the stomach in rats, at a dose of 2.0 mg/kg administered perorally; format: functional; conditions: route oral
Procedure, shortened: (§2)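 Rats fasted 18 h. Compound suspended in 0.5% tragacanth given orally 30 min before 40 resin pellets (Amberlite IRA-93, 1-mm) are delivered into the stomach by tube. Animals killed 1 h later and pellets remaining in the stomach counted (Jacoby method). Result given as % enhancement over tragacanth-control mean; Duncan's multiple range test.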

Rattus norvegicus [5] = experiment: Evaluated for the effects on the gastric emptying rates of phenol red semisolid meal through the stomach in rats, at a dose of 0.5 mg/kg administered perorally; format: functional; conditions: route oral; procedure, shortened: as §1
Mus musculus [6] = experiment: Evaluated for the effects on the gastric emptying rates of phenol red semisolid meal through the stomach in mouse, at a dose of 2 mg/kg administered perorally; format: functional; conditions: route oral; procedure, shortened: as §1
Rattus norvegicus [7] = experiment: Evaluated for the effects on the gastric emptying rates of resin pellets solid meal through the stomach in rats, at a dose of 5.0 mg/kg administered perorally; format: functional; conditions: route oral; procedure, shortened: as §2
[8] = target: D(2) dopamine receptor (Canis lupus familiaris) (UniProt Q9GJU1); experiment: Evaluated for the dopamine D2 receptor antagonistic activity (antagonism of the apomorphine-induced emesis in dogs) at a dose of 3.0 mg/kg administered perorally (po).; format: functional, organism-based; set-up: dose 3 mg/kg
Procedure, shortened: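 Male beagle dogs (10-16 kg), groups of three to six, pretreated with test compound; 2 h later apomorphine hydrochloride 0.3 mg/kg s.c.; emetic episodes counted over 1 h. Modified Janssen method.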

Rattus norvegicus [9] = experiment: Evaluated for the effects on the gastric emptying rates of phenol red semisolid meal through the stomach in rats, at a dose of 10.0 mg/kg administered perorally; format: functional; conditions: route oral; procedure, shortened: as §1
Mus musculus [10] = experiment: Evaluated for the effects on the gastric emptying rates of phenol red semisolid meal through the stomach in mouse, at a dose of 5 mg/kg administered perorally; format: functional; conditions: route oral; procedure, shortened: as §1
Rattus norvegicus [11] = experiment: Evaluated for the effects on the gastric emptying rates of phenol red semisolid meal through the stomach in rats, at a dose of 2.0 mg/kg administered perorally; format: functional; conditions: route oral; procedure, shortened: as §1
Mus musculus [12] = experiment: Evaluated for the effects on the gastric emptying rates of phenol red semisolid meal through the stomach in mouse, at a dose of 1 mg/kg administered perorally; format: functional; conditions: route oral; procedure, shortened: as §1
Rattus norvegicus [13] = experiment: Evaluated for the effects on the gastric emptying rates of resin pellets solid meal through the stomach in rats, at a dose of 5.0 mg/Kg administered perorally; format: functional; procedure, shortened: as §2
Rattus norvegicus [14] = experiment: Evaluated for the effects on the gastric emptying rates of phenol red semisolid meal through the stomach in rats, at a dose of 0.5 mg/Kg administered perorally; format: functional; procedure, shortened: as §1
Rattus norvegicus [15] = experiment: Evaluated for the effects on the gastric emptying rates of phenol red semisolid meal through the stomach in rats, at a dose of 5.0 mg/Kg administered perorally; format: functional; procedure, shortened: as §1
Mus musculus [16] = experiment: Evaluated for the effects on the gastric emptying rates of phenol red semisolid meal through the stomach in mouse, at a dose of 2 mg/Kg administered perorally; format: functional; procedure, shortened: as §1
Rattus norvegicus [17] = experiment: Evaluated for the effects on the gastric emptying rates of phenol red semisolid meal through the stomach in rats, at a dose of 10.0 mg/Kg administered perorally; format: functional; procedure, shortened: as §1
Mus musculus [18] = experiment: Evaluated for the effects on the gastric emptying rates of phenol red semisolid meal through the stomach in mouse, at a dose of 5 mg/Kg administered perorally; format: functional; procedure, shortened: as §1
Rattus norvegicus [19] = experiment: Evaluated for the effects on the gastric emptying rates of resin pellets solid meal through the stomach in rats, at a dose of 10 mg/Kg administered perorally; format: functional; procedure, shortened: as §2
Mus musculus [20] = experiment: Evaluated for the effects on the gastric emptying rates of phenol red semisolid meal through the stomach in mouse, at a dose of 1 mg/Kg administered perorally; format: functional; procedure, shortened: as §1
Mus musculus [21] = experiment: Evaluated for the effects on the gastric emptying rates of phenol red semisolid meal through the stomach in mouse, at a dose of 0.5 mg/Kg administered perorally; format: functional; procedure, shortened: as §1
Rattus norvegicus [22] = experiment: Evaluated for the effects on the gastric emptying rates of resin pellets solid meal through the stomach in rats, at a dose of 2.0 mg/Kg administered perorally; format: functional; procedure, shortened: as §2
[23] = target: D(2) dopamine receptor (Canis lupus familiaris) (UniProt Q9GJU1); conditions: 3.0 mg/kg
Rattus norvegicus [24] = experiment: Evaluated for the effects on the gastric emptying rates of resin pellets solid meal through the stomach in rats, at a dose of 10 mg/kg administered perorally; format: functional; conditions: route oral; procedure, shortened: as §2
[25] = test system: dopamine D2 receptor (Canis familiaris); experiment: Evaluated for the dopamine D2 receptor antagonistic activity (antagonism of apomorphine-induced emesis in dogs) at a dose of 3.0 mg/kg administered perorally; conditions: Canis lupus familiaris
Mus musculus [26] = experiment: Evaluated for the effects on the gastric emptying rates of phenol red semisolid meal through the stomach in mouse, at a dose of 2 mg/kg administered perorally (po); (p<0.01); format: functional; procedure, shortened: as §1

Chain of D(2) dopamine receptor (Canis lupus familiaris) (Q9GJU1 whole entry): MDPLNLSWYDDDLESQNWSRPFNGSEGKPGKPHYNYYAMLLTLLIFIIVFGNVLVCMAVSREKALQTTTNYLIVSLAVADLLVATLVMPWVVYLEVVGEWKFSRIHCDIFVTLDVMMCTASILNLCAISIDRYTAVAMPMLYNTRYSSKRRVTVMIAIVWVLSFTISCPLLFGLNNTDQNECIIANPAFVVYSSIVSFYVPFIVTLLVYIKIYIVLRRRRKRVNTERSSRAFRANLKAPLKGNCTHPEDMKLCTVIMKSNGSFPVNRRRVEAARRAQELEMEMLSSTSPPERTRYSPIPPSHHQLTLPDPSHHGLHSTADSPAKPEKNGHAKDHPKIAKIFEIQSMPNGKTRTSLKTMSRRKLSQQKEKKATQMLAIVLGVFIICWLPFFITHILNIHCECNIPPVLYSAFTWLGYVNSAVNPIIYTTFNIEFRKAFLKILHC

Compound: NS(=O)(=O)c1ccc(Cl)c(C(=O)NCC2CN(Cc3ccccc3)CCO2)c1 (stereo not drawn)
- GE (Rattus norvegicus [1]): 18%

Compound: CN(C)c1c(Cl)cc(C(=O)NCC2CN(Cc3ccccc3)CCO2)c(O)c1Cl.O=C(O)C(=O)O (stereo not drawn)
- GE (Rattus norvegicus [1]): 14%

Compound: COc1cc(N)c(Cl)cc1C(=O)N(C)CC1CN(Cc2ccccc2)CCO1.O=C(O)/C=C/C(=O)O (stereo not drawn)
- GE (Rattus norvegicus [1]): 15%

Compound: COc1cc(N(C)C)c(Cl)cc1C(=O)NCC1CN(Cc2ccccc2)CCO1.O=C(O)/C=C/C(=O)O (stereo not drawn)
- GE (Mus musculus [2]): 7%
- GE (Rattus norvegicus [3]): 47%
- GE (Rattus norvegicus [4]): 15%
- GE (Rattus norvegicus [5]): 27%
- GE (Mus musculus [6]): 43%
- GE (Rattus norvegicus [7]): 5%
- inhibition [8]: 0%
- GE (Rattus norvegicus [9]): 49%
- GE (Mus musculus [10]): 43%
- GE (Rattus norvegicus [11]): 52%
- GE (Mus musculus [12]): 33%

Compound: COc1cc(N)c(Cl)cc1C(=O)NCC1CN(Cc2ccccc2)CCO1 (stereo not drawn) [listing 1 of 2 here]
- GE (Rattus norvegicus [13]): 70%
- GE (Rattus norvegicus [14]): 18%
- GE (Rattus norvegicus [15]): 35%
- GE (Mus musculus [16]): 46%
- GE (Rattus norvegicus [1]): 26%
- GE (Rattus norvegicus [17]): 52%
- GE (Mus musculus [18]): 68%
- GE (Rattus norvegicus [19]): 78%
- GE (Mus musculus [20]): 49%
- GE (Mus musculus [21]): 50%
- GE (Rattus norvegicus [22]): 49%

Compound: COc1cc(Cl)ccc1C(=O)NCC1CN(Cc2ccccc2)CCO1.Cl (stereo not drawn)
- GE (Rattus norvegicus [1]): 23%

Compound: COc1c(Cl)cc(Cl)c(OC)c1C(=O)NCC1CN(Cc2ccccc2)CCO1 (stereo not drawn)
- GE (Rattus norvegicus [1]): 4%

Compound: CCOc1cc(N(C)C)c(Cl)cc1C(=O)NCC1CN(Cc2ccccc2)CCO1.O=C(O)C(=O)O (stereo not drawn)
- GE (Rattus norvegicus [1]): 51%

Compound: COc1ccc(S(N)(=O)=O)cc1C(=O)NCC1CN(Cc2ccccc2)CCO1 (stereo not drawn)
- GE (Rattus norvegicus [1]): 24%

Compound: O=C(NCC1CN(Cc2ccccc2)CCO1)c1c(F)c(F)c(F)c(F)c1F.O=C(O)C(=O)O (stereo not drawn)
- GE (Rattus norvegicus [1]): 9%

Compound: COc1cc(N)ccc1C(=O)NCC1CN(Cc2ccccc2)CCO1 (stereo not drawn)
- GE (Rattus norvegicus [1]): 11%

Compound: COc1cc(N)c(Cl)cc1C(=O)NCCC1CN(Cc2ccccc2)CCO1.O=C(O)/C=C/C(=O)O (stereo not drawn)
- GE (Rattus norvegicus [1]): 35%

Compound: COc1cc(N)c(Br)cc1C(=O)NCC1CN(Cc2ccccc2)CCO1 (stereo not drawn)
- GE (Rattus norvegicus [1]): 10%

Compound: CCN(CC)CCNC(=O)c1cc(Cl)c(N)cc1OC [METOCLOPRAMIDE]
- GE (Rattus norvegicus [3]): 26%
- inhibition [23]: 100%
- GE (Mus musculus [6]): 20%
- GE (Rattus norvegicus [7]): 23%
- GE (Rattus norvegicus [24]): 43%
- GE (Rattus norvegicus [9]): 31%
- GE (Mus musculus [10]): 28%
- GE (Rattus norvegicus [11]): 21%
- GE (Mus musculus [12]): -10%

Compound: COc1cc(Cl)c(N)cc1C(=O)NCC1CN(Cc2ccccc2)CCO1 (stereo not drawn)
- GE (Rattus norvegicus [1]): 10%

Compound: COc1cc(N)c(Cl)cc1C(=O)NCC1CN(Cc2ccccc2)CCO1 (stereo not drawn) [listing 2 of 2 here]
- inhibition [25]: 4%

Compound: CCOc1cc(N)c(Cl)cc1C(=O)NCCC1CN(Cc2ccccc2)CCO1 (stereo not drawn)
- GE (Rattus norvegicus [1]): 45%

Compound: CCOc1ccc(S(N)(=O)=O)cc1C(=O)NCC1CN(Cc2ccccc2)CCO1 (stereo not drawn)
- GE (Rattus norvegicus [1]): 19%

Compound: CNc1cc(OC)c(C(=O)NCC2CN(Cc3ccccc3)CCO2)cc1Cl.O=C(O)/C=C/C(=O)O (stereo not drawn)
- GE (Rattus norvegicus [1]): 14%

Compound: COc1ccc(Cl)cc1C(=O)NCC1CN(Cc2ccccc2)CCO1.Cl (stereo not drawn)
- GE (Rattus norvegicus [1]): 19%

Compound: COc1ccccc1C(=O)NCC1CN(Cc2ccccc2)CCO1.O=C(O)/C=C/C(=O)O (stereo not drawn)
- GE (Rattus norvegicus [1]): 17%

Compound: O=C(NCC1CN(Cc2ccccc2)CCO1)c1ccc2c(c1)OCO2.O=C(O)/C=C/C(=O)O (stereo not drawn)
- GE (Rattus norvegicus [1]): 34%

Compound: CCOc1cc(N)c(Cl)cc1C(=O)NCCCC1CN(Cc2ccccc2)CCO1 (stereo not drawn)
- GE (Rattus norvegicus [1]): 18%

Compound: CN(C)c1cc(O)c(C(=O)NCC2CN(Cc3ccccc3)CCO2)cc1Cl.O=C(O)C(=O)O (stereo not drawn)
- GE (Rattus norvegicus [1]): 27%

Compound: COc1cc(N)c(Cl)cc1C(=O)OCC1CN(Cc2ccccc2)CCO1 (stereo not drawn)
- GE (Rattus norvegicus [1]): 17%

Compound: CCOc1cc(N)c(Cl)cc1C(=O)NCC1CN(Cc2ccccc2)CCO1.O (stereo not drawn)
- GE (Mus musculus [2]): 35%
- GE (Rattus norvegicus [3]): 56%
- GE (Mus musculus [26]): 52%
- GE (Rattus norvegicus [4]): 58%
- GE (Rattus norvegicus [5]): 34%
- GE (Rattus norvegicus [7]): 76%
- inhibition [8]: 5%
- GE (Rattus norvegicus [9]): 49%
- GE (Mus musculus [10]): 38%
- GE (Rattus norvegicus [11]): 54%
- GE (Mus musculus [12]): 23%

Compound: COc1cc(NC(C)=O)ccc1C(=O)NCC1CN(Cc2ccccc2)CCO1.O (stereo not drawn)
- GE (Rattus norvegicus [1]): 24%

Compound: CCN(CC)c1cc(OC)c(C(=O)NCC2CN(Cc3ccccc3)CCO2)cc1Cl.O=C(O)C(=O)O (stereo not drawn)
- GE (Rattus norvegicus [1]): 21%

Compound: COc1cc(N)c(Cl)cc1C(=O)NC1CCN(CCCOc2ccc(F)cc2)CC1OC (stereo not drawn) [CISAPRIDE]
- GE (Mus musculus [2]): 24%
- GE (Rattus norvegicus [3]): 50%
- GE (Rattus norvegicus [5]): 14%
- GE (Mus musculus [6]): 36%
- GE (Rattus norvegicus [9]): 43%
- GE (Mus musculus [10]): 38%
- GE (Rattus norvegicus [11]): 47%
- GE (Mus musculus [12]): 29%

Compound: Nc1ccc(C(=O)NCC2CN(Cc3ccccc3)CCO2)cc1Cl.O=C(O)C(=O)O (stereo not drawn)
- GE (Rattus norvegicus [1]): 30%

Compound: COc1cc(N)c(Cl)cc1C(=O)NCC1CN(Cc2ccccc2)CCO1.Cl (stereo not drawn)
- GE (Rattus norvegicus [1]): 39%

Compound: O=C(NCC1CN(Cc2ccccc2)CCO1)c1cccc2c1OCO2.O=C(O)/C=C/C(=O)O (stereo not drawn)
- GE (Rattus norvegicus [1]): 30%

Compound: CC(=O)Nc1cc(O)c(C(=O)NCC2CN(Cc3ccccc3)CCO2)cc1Cl (stereo not drawn)
- GE (Rattus norvegicus [1]): 11%

Compound: Nc1cc(O)c(C(=O)NCC2CN(Cc3ccccc3)CCO2)cc1Cl.O (stereo not drawn)
- GE (Rattus norvegicus [1]): 36%

Compound: COc1cc(C(=O)NCC2CN(Cc3ccccc3)CCO2)cc(OC)c1OC.O=C(O)C(=O)O (stereo not drawn)
- GE (Rattus norvegicus [1]): 11%

Compound: COc1cc(N)c([N+](=O)[O-])cc1C(=O)NCC1CN(Cc2ccccc2)CCO1.O (stereo not drawn)
- GE (Rattus norvegicus [1]): 14%

Compound: COc1cc(N)c(Cl)cc1C(=O)NCCCC1CN(Cc2ccccc2)CCO1.O=C(O)C(=O)O (stereo not drawn)
- GE (Rattus norvegicus [1]): 23%

Compound: CCSc1ccc(S(N)(=O)=O)cc1C(=O)NCC1CN(Cc2ccccc2)CCO1 (stereo not drawn)
- GE (Rattus norvegicus [1]): 27%
